Experimental findings from ChEMBL document CHEMBL4152391, “Bile Acid Oligomers and Their Combination with Antibiotics To Combat Bacterial Infections” (J Med Chem, 2018) are described below.

Converted amounts (≈) assume the structure as drawn. The source made the active and inactive calls. No cut-off for these calls is given here. A value given as a limit tells only on which side of the number the result lay.

The test system of one data set is Escherichia coli. Briefly: Antibacterial activity against Escherichia coli ATCC 25922 at 5 to 100 ug after 18 hrs by agar disk-diffusion method. Type of data set: functional, organism-based. An outline of the steps:
(§1)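 Agar disk diffusion per CLSI: compound loaded on sterile 6 mm paper disks, dried, placed on Mueller Hinton agar lawned with bacteria at McFarland 0.5; cefotaxime positive and DMSO solvent controls; 37 °C for 18 h; zone of inhibition diameter measured to nearest whole mm.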

A further data set concerns Pseudomonas aeruginosa. Put plainly: Antibacterial activity against Pseudomonas aeruginosa at 5 to 100 ug after 18 hrs by agar disk-diffusion method. Type of data set: functional, organism-based. An outline of the steps:
as §1

Data set [1] has as its system Staphylococcus aureus. Put plainly: Antibacterial activity against Staphylococcus aureus ATCC 29213 after 18 hrs by broth microdilution method. The settings on record: ATCC 29213, 18 h. In kind it is functional, organism-based. An outline of the steps: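 Broth microdilution per CLSI for water-insoluble agents: twofold serial dilutions made in DMSO at 100x final, diluted in Mueller Hinton broth to 1% final DMSO; 5x10^5 cfu/mL bacteria exposed 18 h at 37 °C with positive, growth and sterility controls. MIC = lowest concentration giving complete growth inhibition (turbidity and XTT reduction); IC50 from OD600 dose-response inflection point.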

Data set [2] has as its system Staphylococcus aureus. Put plainly: Antibacterial activity against Staphylococcus aureus ATCC 29213 at 30 ug after 18 hrs by agar disk-diffusion method. In kind it is functional. The procedure, abridged: as §1
Data set [3] concerns Staphylococcus aureus. Put plainly: Antibiofilm activity against Staphylococcus aureus ATCC 29213 at 128 ug/ml after 18 hrs by XTT-menadione assay relative to control. In kind it is functional. An outline of the steps: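 Biofilms grown 24 h at 37 °C from suspension at OD600 0.1 in tryptic soy broth with 1% glucose, washed twice with saline, exposed 18 h at 37 °C to twofold serial dilutions; growth and sterility controls. Read by XTT (0.5 mg/mL)–menadione (10 µM) in MHB, 1 h dark at 37 °C, absorbance 450 nm; MBIC50 and MBIC100 = 50% and 100% inhibition.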

In another data set the test system is HEK293. Briefly: Cytotoxicity against HEK293 cells assessed as decrease in cell viability at 1 to 200 uM after 24 hrs by Alamar Blue assay. In kind it is cell-based. The settings on record: human, hek293, 24 h. An outline of the steps:
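HEK293 cells in DMEM HG, 10% FBS, 1% pen-strep, 37 °C 5% CO2, passage under 30, used at 80% confluency; seeded 1×10^4/well, after 24 h washed and treated 24 h with 1–200 µM in complete medium; alamar blue (0.15 mg/mL) added for 4 h, absorbance 570 and 600 nm; viability relative to untreated cells as 100%.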

Data set [4] deals with Staphylococcus aureus. Briefly: Antibacterial activity against Staphylococcus aureus ATCC 29213 at 5 to 100 ug after 18 hrs by agar disk-diffusion method. Type of data set: functional, organism-based. The procedure, abridged:
as §1

For the molecule `C[C@H](CCC(=O)NCCNCCNCCNC(=O)CC[C@@H](C)[C@H]1CC[C@H]2[C@@H]3[C@H](O)C[C@@H]4C[C@H](O)CC[C@]4(C)[C@H]3C[C@H](O)[C@]12C)[C@H]1CC[C@H]2[C@@H]3[C@H](O)C[C@@H]4C[C@H](O)CC[C@]4(C)[C@H]3C[C@H](O)[C@]12C`, the result with Escherichia coli was inactive. Further, the outcome in the data set with Pseudomonas aeruginosa was inactive. Besides, in the data set with Staphylococcus aureus [1], the IC50 worked out at 12.1 µg/mL (≈ 13 µM) and the minimum inhibitory concentration (MIC) came to 16 µg/mL (≈ 17.3 µM). Moreover, the zone of inhibition at 30 µg/disc in the data set on Staphylococcus aureus [2] (ATCC 29213, 18 h, read-out: DIZ) came out at 11 mm.

In turn, `O=C(O)c1cn(C2CC2)c2cc(N3CCNCC3)c(F)cc2c1=O` [CIPROFLOXACIN] came in with an Activity in the data set on Staphylococcus aureus [3] of under 50%.

Take `CO/N=C(\C(=O)N[C@@H]1C(=O)N2C(C(=O)O)=C(COC(C)=O)CS[C@H]12)c1csc(N)n1` [CEFOTAXIME]: in the data set on Staphylococcus aureus [3], the Activity is reported as under 50%.

As for `CCCCCCCCCCCCCCCC(=O)NCCN(CCNC(=O)OC(C)(C)C)C(=O)OC(C)(C)C`, the result in the data set on Escherichia coli and in the data set with Pseudomonas aeruginosa was inactive.

With `C[C@H](CCC(=O)NCCNC(=O)CC[C@@H](C)[C@H]1CC[C@H]2[C@@H]3CC[C@@H]4C[C@H](O)CC[C@]4(C)[C@H]3C[C@H](O)[C@]12C)[C@H]1CC[C@H]2[C@@H]3CC[C@@H]4C[C@H](O)CC[C@]4(C)[C@H]3C[C@H](O)[C@]12C`, the Activity result with HEK293 is on record as “Non-Toxic”. Moreover, the outcome with Escherichia coli, in the data set on Pseudomonas aeruginosa and with Staphylococcus aureus [2] was inactive.

For the molecule `NCC[C@H](O)C(=O)N[C@@H]1C[C@H](N)[C@@H](O[C@H]2O[C@H](CN)[C@@H](O)[C@H](O)[C@H]2O)[C@H](O)[C@H]1O[C@H]1O[C@H](CO)[C@@H](O)[C@H](N)[C@H]1O` [AMIKACIN], in the data set with Staphylococcus aureus [3], the Activity is under 50%.

With `C[C@H](CCC(=O)NCCNC(=O)CC[C@@H](C)[C@H]1CC[C@H]2[C@@H]3[C@H](O)C[C@@H]4C[C@H](O)CC[C@]4(C)[C@H]3C[C@H](O)[C@]12C)[C@H]1CC[C@H]2[C@@H]3[C@H](O)C[C@@H]4C[C@H](O)CC[C@]4(C)[C@H]3C[C@H](O)[C@]12C`, the Activity entry in the data set with HEK293 is “Non-Toxic”. In addition, the outcome in the data set with Escherichia coli, in the data set on Pseudomonas aeruginosa and in the data set on Staphylococcus aureus [2] was inactive.

With `CC(=O)N(CCNC(=O)CC[C@@H](C)[C@H]1CC[C@H]2[C@@H]3[C@H](O)C[C@@H]4C[C@H](O)CC[C@]4(C)[C@H]3C[C@H](O)[C@]12C)CCNC(=O)CC[C@@H](C)[C@H]1CC[C@H]2[C@@H]3[C@H](O)C[C@@H]4C[C@H](O)CC[C@]4(C)[C@H]3C[C@H](O)[C@]12C`, the outcome with Escherichia coli, in the data set with Pseudomonas aeruginosa and in the data set on Staphylococcus aureus [4] was inactive.

Turning to `C[C@H](CCC(=O)NCCCNC(=O)CC[C@@H](C)[C@H]1CC[C@H]2[C@@H]3CC[C@@H]4C[C@H](O)CC[C@]4(C)[C@H]3C[C@H](O)[C@]12C)[C@H]1CC[C@H]2[C@@H]3CC[C@@H]4C[C@H](O)CC[C@]4(C)[C@H]3C[C@H](O)[C@]12C`, the Activity entry in the data set with HEK293 is listed as “Non-Toxic”. Further, the outcome in the data set with Escherichia coli, with Pseudomonas aeruginosa and in the data set with Staphylococcus aureus [2] was inactive.

In the case of `CCCCCCCCCCCCCCCC(=O)NCCNCCNC(=O)CC[C@@H](C)[C@H]1CC[C@H]2[C@@H]3[C@H](O)C[C@@H]4C[C@H](O)CC[C@]4(C)[C@H]3C[C@H](O)[C@]12C`, the outcome with Escherichia coli, in the data set on Pseudomonas aeruginosa and in the data set with Staphylococcus aureus [4] was inactive.

Take `CC(C)(C)OC(=O)NCCN(CCN)C(=O)OC(C)(C)C`: the result in the data set on Escherichia coli and in the data set on Pseudomonas aeruginosa was inactive.

Turning to `CCCCCCCCCCCCCCCC(=O)NCCNCCN`, the outcome with Escherichia coli and in the data set with Pseudomonas aeruginosa was inactive.

On to `C[C@H](CCC(=O)N1CCCN(C(=O)CC[C@@H](C)[C@H]2CC[C@H]3[C@@H]4[C@H](O)C[C@@H]5C[C@H](O)CC[C@]5(C)[C@H]4C[C@H](O)[C@]23C)CCN(C(=O)CC[C@@H](C)[C@H]2CC[C@H]3[C@@H]4[C@H](O)C[C@@H]5C[C@H](O)CC[C@]5(C)[C@H]4C[C@H](O)[C@]23C)CCCN(C(=O)CC[C@@H](C)[C@H]2CC[C@H]3[C@@H]4[C@H](O)C[C@@H]5C[C@H](O)CC[C@]5(C)[C@H]4C[C@H](O)[C@]23C)CC1)[C@H]1CC[C@H]2[C@@H]3[C@H](O)C[C@@H]4C[C@H](O)CC[C@]4(C)[C@H]3C[C@H](O)[C@]12C`, for which the Activity result in the data set with HEK293 is on record as “Non-Toxic”. The result with Escherichia coli, in the data set with Pseudomonas aeruginosa and in the data set on Staphylococcus aureus [4] was inactive.

`C[C@H](CCC(=O)NCCN(CCNC(=O)CC[C@@H](C)[C@H]1CC[C@H]2[C@@H]3CC[C@@H]4C[C@H](O)CC[C@]4(C)[C@H]3C[C@H](O)[C@]12C)CCNC(=O)CC[C@@H](C)[C@H]1CC[C@H]2[C@@H]3CC[C@@H]4C[C@H](O)CC[C@]4(C)[C@H]3C[C@H](O)[C@]12C)[C@H]1CC[C@H]2[C@@H]3CC[C@@H]4C[C@H](O)CC[C@]4(C)[C@H]3C[C@H](O)[C@]12C`: the Activity entry in the data set on HEK293 is given as “Non-Toxic”. In addition, the result in the data set on Escherichia coli, with Pseudomonas aeruginosa and in the data set with Staphylococcus aureus [4] was inactive.

Take `C[C@H](CCC(=O)NCCN(CCN(CCNC(=O)CC[C@@H](C)[C@H]1CC[C@H]2[C@@H]3[C@H](O)C[C@@H]4C[C@H](O)CC[C@]4(C)[C@H]3C[C@H](O)[C@]12C)C(=O)OC(C)(C)C)C(=O)OC(C)(C)C)[C@H]1CC[C@H]2[C@@H]3[C@H](O)C[C@@H]4C[C@H](O)CC[C@]4(C)[C@H]3C[C@H](O)[C@]12C`: the outcome in the data set on Escherichia coli, in the data set with Pseudomonas aeruginosa and in the data set with Staphylococcus aureus [4] was inactive.

For the molecule `C[C@H](CCC(=O)NCCCCCNC(=O)CC[C@@H](C)[C@H]1CC[C@H]2[C@@H]3[C@H](O)C[C@@H]4C[C@H](O)CC[C@]4(C)[C@H]3C[C@H](O)[C@]12C)[C@H]1CC[C@H]2[C@@H]3[C@H](O)C[C@@H]4C[C@H](O)CC[C@]4(C)[C@H]3C[C@H](O)[C@]12C`, the outcome with Escherichia coli, in the data set on Pseudomonas aeruginosa and with Staphylococcus aureus [4] was inactive.

`C[C@H](CCC(=O)NCCCNC(=O)CC[C@@H](C)[C@H]1CC[C@H]2[C@@H]3[C@H](O)C[C@@H]4C[C@H](O)CC[C@]4(C)[C@H]3C[C@H](O)[C@]12C)[C@H]1CC[C@H]2[C@@H]3[C@H](O)C[C@@H]4C[C@H](O)CC[C@]4(C)[C@H]3C[C@H](O)[C@]12C`: the Activity entry in the data set with HEK293 is recorded as “Non-Toxic”. Further, the outcome in the data set on Escherichia coli, in the data set with Pseudomonas aeruginosa and in the data set with Staphylococcus aureus [2] was inactive.

With `CCCCCCCCCCCCCCCC(=O)N(CCNC(=O)CC[C@@H](C)[C@H]1CC[C@H]2[C@@H]3[C@H](O)C[C@@H]4C[C@H](O)CC[C@]4(C)[C@H]3C[C@H](O)[C@]12C)CCNC(=O)CC[C@@H](C)[C@H]1CC[C@H]2[C@@H]3[C@H](O)C[C@@H]4C[C@H](O)CC[C@]4(C)[C@H]3C[C@H](O)[C@]12C`, the outcome in the data set on Escherichia coli, in the data set with Pseudomonas aeruginosa and in the data set on Staphylococcus aureus [4] was inactive.

Regarding `C[C@H](CCC(=O)NCCNCCNC(=O)CC[C@@H](C)[C@H]1CC[C@H]2[C@@H]3CC[C@@H]4C[C@H](O)CC[C@]4(C)[C@H]3C[C@H](O)[C@]12C)[C@H]1CC[C@H]2[C@@H]3CC[C@@H]4C[C@H](O)CC[C@]4(C)[C@H]3C[C@H](O)[C@]12C`, the result with Escherichia coli, with Pseudomonas aeruginosa and with Staphylococcus aureus [2] was inactive.

In the case of `C[C@H](CCC(=O)NCCN(CCNC(=O)CC[C@@H](C)[C@H]1CC[C@H]2[C@@H]3[C@H](O)C[C@@H]4C[C@H](O)CC[C@]4(C)[C@H]3C[C@H](O)[C@]12C)CCNC(=O)CC[C@@H](C)[C@H]1CC[C@H]2[C@@H]3[C@H](O)C[C@@H]4C[C@H](O)CC[C@]4(C)[C@H]3C[C@H](O)[C@]12C)[C@H]1CC[C@H]2[C@@H]3[C@H](O)C[C@@H]4C[C@H](O)CC[C@]4(C)[C@H]3C[C@H](O)[C@]12C`, the Activity entry in the data set on HEK293 was “Non-Toxic”. In addition, the outcome in the data set with Escherichia coli, with Pseudomonas aeruginosa and in the data set with Staphylococcus aureus [4] was inactive.
